Assay outcomes (PubChem BioAssay)
A3A deaminase – APOBEC3A ssDNA deaminase inhibitors, primary screen, selectivity assay for APOBEC3G inhibitor project, biochemical, FAM/TAMRA oligo cleavage fluorescence. hit rate 0.41% among 330,000. inhibition, % at 20 µM. AID 493011, 2011. recombinant A3A, FAM/TAMRA ssDNA deamination fluorescence;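 active means at least 40% inhibition at 20 µM here, with at most 30% in a related deaminase screen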
Target sequence (P31941 whole entry, looked up): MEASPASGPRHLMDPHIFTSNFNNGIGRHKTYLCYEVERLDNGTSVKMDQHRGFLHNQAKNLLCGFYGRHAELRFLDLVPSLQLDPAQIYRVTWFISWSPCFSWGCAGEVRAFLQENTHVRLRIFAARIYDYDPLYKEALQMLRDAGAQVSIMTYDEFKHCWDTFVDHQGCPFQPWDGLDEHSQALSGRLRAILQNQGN
PRMT1 inh – PRMT1 methyltransferase inhibitors, primary screen, biochemical, fluorescence polarization; recombinant PRMT1, activity-based probe fluorescence polarization; inhibition, % at 2.79 µM; hit rate 1.3% among 370,000;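 active means inhibition above about 21% made by adding two undisclosed values, limit read from the data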
Target sequence (Q99873 whole entry, looked up): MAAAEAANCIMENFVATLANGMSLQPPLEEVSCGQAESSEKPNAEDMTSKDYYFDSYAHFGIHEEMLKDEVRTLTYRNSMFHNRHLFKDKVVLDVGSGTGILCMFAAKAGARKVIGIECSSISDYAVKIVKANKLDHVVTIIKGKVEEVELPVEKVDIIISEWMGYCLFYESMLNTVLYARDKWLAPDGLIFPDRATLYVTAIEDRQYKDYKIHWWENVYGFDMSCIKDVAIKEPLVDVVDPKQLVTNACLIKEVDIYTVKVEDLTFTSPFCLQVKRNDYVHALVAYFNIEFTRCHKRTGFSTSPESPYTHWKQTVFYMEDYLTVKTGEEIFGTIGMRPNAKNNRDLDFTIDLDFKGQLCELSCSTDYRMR
APOBEC3G inh – APOBEC3G DNA deaminase inhibitors, primary screen, biochemical, fluorescence, single-stranded DNA substrate, uHTS. DNA dC->dU-editing enzyme APOBEC-3G (Homo sapiens), Q9HC16. recombinant A3G, ssDNA deamination FAM/TAMRA fluorescence. inhibition, % at 20 µM. hit rate 0.28% among 330,000;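 active means inhibition of at least 40% at 20 µM, with no more than 30% in the related APOBEC3A deaminase screen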
core dimer inh – inhibitors of HCV core protein dimerization, primary screen, biochemical, TR-FRET, high-throughput; TR-FRET GST/Flag-core106 dimerization, 1536-well; inhibition, % at 5 µM; hit rate 0.33% among 300,000; AID 1899, 2009;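 active means inhibition above the mean of all tested compounds plus 3 SD, set per screening campaign, cut at about 45% in these data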
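System: GST/Flag-tagged HCV core106 proteins. Incubation: compound-protein-antibody incubation 4 h at 22.5 °C. Technique: HTRF with 340 nm excitation, 617/671 nm emission. Medium: KF-containing HEPES buffer, pH 7.45, DTT, CHAPS, BSA. Read-out: inhibition (%) from 671 over 617 nm ratio. Also added: Eu(K)-anti-GST 90 ng/mL plus XL665-anti-Flag 1 µg/mL.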
ABHD5 PLIN5 PPI – ABHD5-PLIN5 interaction inhibitors, primary screen, cell lysate, split luciferase complementation, luminescence; Perilipin-5 (Homo sapiens) + 1-acylglycerol-3-phosphate O-acyltransferase ABHD5 (Homo …; Split G. princeps luciferase complementation, 4 h; inhibition, % at 4 µM; hit rate 0.78% among 360,000; AID 602281, 2012;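 active means inhibition above the mean inhibition across every tested compound plus 3 SD, cut at about 22% in these data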
NS3 helicase inh – inhibitors of HCV NS3 helicase, primary screen, biochemical, Cy5 molecular beacon fluorescence; inhibition, % at 10.9 µM; NS3 helicase DNA unwinding; Hepatitis C virus NS3 helicase; hit rate 0.56% among 290,000;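 active means inhibition above the mean of all tested compounds plus 3 SD, set per campaign, cut at about 35% in these data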
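Control set: DMSO versus 110 µM thioflavine S; Material: NS3 helicase fragment of HCV; Measured by: Cy5 fluorescence at 0 and 60 min, beacon hairpin quenching; Read-out basis: percent inhibition from t60/t0 fluorescence ratio; Times: reaction time 60 min, 25 °C; Repeats: single replicate; Compound dosing: single dose, 10.9 µM nominal final, DMSO 0.8% final.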
PRMT1 inh conf – PRMT1 methyltransferase inhibitors, confirmation, biochemical, fluorescence polarization, triplicate | shares compounds with PRMT1 inh | recombinant His-PRMT1, activity-based probe fluorescence polarization | inhibition, % at 2.79 µM | hit rate 42% among 3,300 | AID 687036, 2013;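 active means mean inhibition across replicates above the hit cutoff derived for the earlier primary screen, cut at about 22% in these data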
A number is an active result; – = inactive; · = no result shown. This is a sample that favours compounds with a hit; in the whole collection about 2.9% have one here.

SMILES	A3A deaminase	PRMT1 inh	APOBEC3G inh	core dimer inh	ABHD5 PLIN5 PPI	NS3 helicase inh	PRMT1 inh conf
Brc1ccc2nc(C3CCCCC3)c(CC3CCCCC3)n2c1	·	–	·	·	–	·	·
O=C(O)C1C(c2ccccc2)c2ccccc2C(O)C1CO (centres undefined)	·	–	·	·	–	·	·
O=C(CC(O)c1ccccc1)Nc1ccccn1 (centres undefined)	·	–	·	·	–	·	·
CCOc1ccccc1NC(=O)CSc1c(C)n[nH]c1C	–	25	–	–	–	–	–
CC(=O)OC[C@H]1O[C@H](C#Cc2ccc(C(C)(C)C)cc2)C=C[C@H]1OC(=O)Nc1ccccc1	·	–	·	·	·	·	·
O=C1OCc2cccc([N+](=O)[O-])c21	–	–	–	–	–	–	·
CC1CCN(C2CC(=O)N(c3ccc(Br)cc3Br)C2=O)CC1 (centres undefined)	–	64	–	–	–	–	–
CCN(C(=O)CSc1n[nH]c(-c2ccc(OC)cc2)n1)c1c(N)n(Cc2ccccc2)c(=O)[nH]c1=O	·	–	·	·	–	·	·
CCCNC(=O)C1(C)CCN(C(=O)c2ccc3sccc3c2)C1 (centres undefined)	·	–	·	·	–	·	·
O=C1c2ccccc2C(c2nnnn2-c2ccc3c(c2)OCCO3)N1Cc1cccs1 (centres undefined)	·	–	·	·	–	·	·
S=C(NCCCN1CCOCC1)NCCCN1CCOCC1	–	40	–	–	–	–	58
COC(=O)c1cc(-c2ccccc2)sc1N	–	–	–	–	–	–	·
CCCN1CCN(C(=O)c2ccc3[nH]c(C)c(C)c3c2)CC1	·	–	·	·	–	·	·
CCc1ccc2nc(N(CCN(C)C)C(=O)c3ccc4ncsc4c3)sc2c1	–	43	–	–	–	–	–
CCOC(=O)c1ccc(/[N+]([O-])=C/c2ccccc2)cc1	–	25	–	·	–	·	–
O=c1[nH]c2nc(Br)[nH]c(=O)c2[nH]1	·	–	·	·	–	·	·
CN1CCN(C(c2ccc(F)cc2)c2ccc3cccnc3c2O)CC1 (centres undefined)	·	·	·	·	–	·	·
CCOC(=O)C1(C)CCCN(C(=O)c2ccc(OC)c(OC)c2)C1 (centres undefined)	·	–	·	·	–	·	·
CSC1=NS(=O)(=O)c2c(C)nn(C)c2S1	–	100	–	–	–	–	76
Cc1ccc(OCCC(=O)OCC(=O)NC2CCS(=O)(=O)C2)cc1 (centres undefined)	–	–	–	–	–	·	·
CCN1CCN(C(=S)c2ccc(OC)cc2)CC1	–	48	–	–	–	–	37
CC(C)(CCC(=S)N1CCOCC1)C1CCCCC1	–	37	–	–	–	–	–
COc1ccc(S(=O)(=O)Nc2ccc(S(=O)(=O)N(C)C)cc2)cc1[N+](=O)[O-]	–	–	–	–	–	–	·
CC(C)(CNC(=O)c1cccc(S(=O)(=O)Nc2ccc(SC(F)F)cc2)c1)N1CCOCC1	·	46	·	·	–	·	66
COc1cc(F)cc(-c2ccc3c(c2)c(-c2cccs2)c(-c2cc(OC)cc(OC)c2)n3C)c1	–	–	–	·	–	·	·
SMILES	A3A deaminase	PRMT1 inh	APOBEC3G inh	core dimer inh	ABHD5 PLIN5 PPI	NS3 helicase inh	PRMT1 inh conf
O=C1OC(c2ccccc2)(c2ccc3cc(O)ccc3c2)c2ccccc21 (centres undefined)	·	–	·	·	–	·	·
CN(C)/N=C/C=C1\CC/C(=C\c2ccc(Br)cc2)C1=O	–	–	–	–	–	–	·
CC1(C)Cc2c(c(N3CCOCC3)nc3sc(C(=O)Nc4ccccc4)c(N)c23)CO1	–	27	–	–	–	–	23
Cc1cccc2sc(N(CCCN(C)C)C(=O)c3ccc4ncsc4c3)nc12	–	29	–	–	–	–	–
FC(F)(F)c1ccccc1Cc1c(-c2ccco2)nc2ccc(Br)cn12	·	36	·	·	34	·	–
Cc1nn(-c2ccccc2)c2sc(C(=O)NCCc3ccccc3)cc12	·	–	·	·	·	·	·
CN(C(=O)CNC(=O)c1ccccc1OCC(=O)Nc1ccc(Br)cc1)c1ccccc1	·	–	·	·	·	·	·
Cc1ccc(C=Nn2c(-c3n[nH]c4c3CCC4)n[nH]c2=S)s1	·	29	·	·	·	·	–
CN1CC=C2C(C#N)=C(N)C(C#N)(C#N)[C@H](c3cccc(Cl)c3)C2C1 (some centres undefined)	–	26	–	–	–	–	–
Cc1ccc2nc(C)cc(SCC(=O)N/N=C/c3ccco3)c2c1	–	52	–	–	–	–	–
c1ccc(-c2cc3c(N4CCCC4)ncnc3s2)cc1	–	40	–	–	–	–	–
COc1ccc(S(=O)(=O)/N=C2/NC(=O)/C(=C\c3cc(OC)c(OC)cc3[N+](=O)[O-])S2)cc1	–	–	–	–	–	–	·
O=S(=O)(c1ccc(Cl)cc1)N1CCN(Cc2c[nH]c3ccccc23)CC1	–	–	–	–	–	–	·
CCC1(c2ccc(F)cc2)NC(=O)N(CC(=O)NCc2ccccc2Cl)C1=O (centres undefined)	–	–	–	–	–	–	·
Cc1ccc(S(=O)(=O)/N=C2/NC(=O)/C(=C/c3ccccn3)S2)cc1	–	–	–	–	–	–	·
CSc1ccc(/C=N/NC(=O)CNc2ccc3ccccc3c2)cc1	–	29	–	–	–	–	–
COc1ccc(NC(=O)c2c(C)nn(Cc3ccccc3)c2C)cc1S(=O)(=O)N(C)C	–	–	–	–	–	–	·
COc1ccc(OC)c(CN2CCN(C(=O)c3cccc(S(=O)(=O)N(C)c4ccccc4)c3)CC2)c1	·	–	·	·	–	·	·
COc1ccccc1OCC(=O)Sc1ccc(C)cc1	–	39	–	–	–	–	79
C[C@@H]1Cc2[nH][nH]c(=O)c2[C@H](c2ccc(Cl)cc2)O1	·	–	·	·	–	·	·
COC(=O)C1(C(=O)OC)C[C@H](/C=C/c2ccccc2)N(Cc2ccccc2OC)[C@@H]1c1ccc(F)cc1	·	–	·	·	–	·	·
